Screening data from PubChem.
The list is not random: actives were taken first. Their share in the collection is about 4%.
SIRT5 block: SIRT5 desuccinylase inhibitors, primary screen, biochemical, fluorescence imaging, single point, set 5; AID 652115, 2013; NAD-dependent protein deacylase sirtuin-5, mitochondrial (Homo sapiens), Q9NXA8; Purified SirT5, succinyl-peptide AMC, trypsin-coupled fluorescence; hit rate 1.1% among 330,000; inhibition, % at 15 µM; in the data active = inhibition above about 15%
FGF22 binding: binders of human FGF22 protein, primary screen, FGF22 synaptogenesis inhibitor project, biophysical, thermal shift, single point; AID 651658, 2012; hit rate 1.5% among 340,000; Fibroblast growth factor 22 (Homo sapiens), Q9HCT0; activity (Tm shift, normalised), % at 9.99 µM; recombinant FGF22 thermal shift, SYPRO orange fluorescence; percent of sucrose octasulfate shift, DMSO zero;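 active = mean Tm shift, scaled 0 neutral to 100 positive control, at about 1.3% or above, every replicate too, limit read from the data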
Statin myotox sup: suppressors of statin myotoxicity in C2C12 myotubes, primary screen, cell-based, single point, plate reader. hit rate 0.78% among 330,000. rescue of ATP level, % at 7.49 µM. C2C12 myotubes + simvastatin, ATP luminescence, 48 h; scaled: DMSO 0, geranylgeraniol control 100;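 active = mean ATP rescue above about 67%, or every replicate alone reaching that limit, limit read from the data, passing the limit was not always enough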;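 note: myotubes were challenged with 10 µM simvastatin during compound exposure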
E-selectin induc: E-selectin induction in HUVECs, primary screen, imaging, HUVEC, immunofluorescence imaging, single point. P16581. normalized: neutral wells 0, TNF-alpha wells 100. activation, % at 7.58 µM. hit rate 0.37% among 260,000;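 active = mean E-selectin-positive cell signal at least 10% of the positive control, reached in at least 60% of replicates, without over 20% cell loss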
Target sequence (P16581 whole entry, looked up): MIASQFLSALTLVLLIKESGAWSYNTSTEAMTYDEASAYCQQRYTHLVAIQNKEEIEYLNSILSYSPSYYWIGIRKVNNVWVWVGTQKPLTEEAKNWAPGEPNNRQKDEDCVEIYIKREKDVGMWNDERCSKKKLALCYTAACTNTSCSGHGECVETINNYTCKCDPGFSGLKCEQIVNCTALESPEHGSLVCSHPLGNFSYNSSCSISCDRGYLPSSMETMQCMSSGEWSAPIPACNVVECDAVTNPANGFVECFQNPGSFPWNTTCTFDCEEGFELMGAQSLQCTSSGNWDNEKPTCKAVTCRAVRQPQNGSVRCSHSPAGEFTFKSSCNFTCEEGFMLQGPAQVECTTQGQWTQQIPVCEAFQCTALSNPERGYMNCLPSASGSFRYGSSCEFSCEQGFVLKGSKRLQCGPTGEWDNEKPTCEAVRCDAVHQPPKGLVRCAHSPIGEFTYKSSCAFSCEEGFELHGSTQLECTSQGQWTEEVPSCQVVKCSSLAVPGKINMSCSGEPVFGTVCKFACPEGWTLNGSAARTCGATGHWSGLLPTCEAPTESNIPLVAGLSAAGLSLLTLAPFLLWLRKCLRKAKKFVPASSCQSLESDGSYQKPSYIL
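System: HUVEC, human umbilical vein endothelial cells; quantity: 3,000 cells/well; buffer or medium: EGM-2 medium, gelatin-coated wells; dosing: single-point compound dose; detection: immunofluorescence imaging; evaluation: % PE-positive cells; benchmarks: TNF-alpha, DMSO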
Ecoli rRNA inh: reduced GFP signal of wild-type E. coli, primary screen, bacterial rRNA inhibitor project, GFP/RFP fluorescence, OD600, single point; E. coli WT GFP vs humanized-ribosome RFP mutants, 24 h; hits give low values; DMSO median 0, no signal -100; GFP signal change (wild-type ribosome), % (test concentration not listed); hit rate 1.6% among 350,000;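 active = significant combined selectivity score with lowered wild-type GFP, culture density cut under 30%, mutant RFP and density less affected; inactive = any of these conditions unmet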
FN deposit inh: inhibitors of fibronectin matrix deposition, primary screen, AH1F cells, Alexa488-fibronectin fluorescence, plate reader. AH1F fibroblasts, overnight. inhibition, % at 12.6 µM. hit rate 0.086% among 350,000;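 active = mean inhibition across replicates of 30% or more, regardless of how many single replicates reach that level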;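 note: positive control wells lacked labelled fibronectin entirely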
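test system = AH1F fibroblasts assembling fluorescent fibronectin matrix | quantity = 10000 AH1F cells per well | buffer or medium = DMEM plus 2% serum, read in PBS | doses = single dose, pinned | incubation = 1 h cell attachment, overnight exposure to compound and label | detection = fluorescence at 485 nm excitation, 525 nm emission | read-out basis = inhibition from reduced deposited-fibronectin fluorescence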
The depositor's hits bear a star.

What do the screens show for `C=CCn1ncc(OC)c(Cl)c1=O`?
SIRT5 block: 24.3*; FGF22 binding: 0.4; Ecoli rRNA inh: -17.2

What do the screens show for `OCC#Cc1ncc(C(F)(F)F)cc1Cl`?
SIRT5 block: 4.6; FGF22 binding: 43.4*; E-selectin induc: -0.1; FN deposit inh: 5.2

How did C[C@@H]1CN([C@@H](C)CO)C(=O)Cc2cc(NS(=O)(=O)c3ccccc3)ccc2O[C@@H]1CN(C)S(C)(=O)=O do in these assays?
SIRT5 block: 0.6; FGF22 binding: -0.1; Statin myotox sup: -16.7; E-selectin induc: -0.5; Ecoli rRNA inh: 3.5

Results for COc1ccc(S(=O)(=O)N(C)C[C@H]2OCCCC[C@H](C)Oc3ccc(NS(=O)(=O)c4ccc(Cl)cc4)cc3C(=O)N([C@H](C)CO)C[C@H]2C)cc1 ?
SIRT5 block: 22.1*; FGF22 binding: -0.7; E-selectin induc: 0.0; Ecoli rRNA inh: 0.2; FN deposit inh: -7.3

How did CCN(CC)C(=O)C1=C(C)N(Cc2ccccc2)C(=O)C(CC(=O)NC2CCCCC2)C1 (centres undefined) do in these assays?
FGF22 binding: 43.9*; Statin myotox sup: -0.3; E-selectin induc: 0.3; Ecoli rRNA inh: -4.6; FN deposit inh: -1.3

Results for COc1ccc(OC)c(C(c2nnnn2Cc2ccccc2)N2CCC(C(N)=O)CC2)c1 (centres undefined) ?
Statin myotox sup: -1.2

Results for Cc1ccccc1S(=O)(=O)N1CCCCN2[C@H](CO)[C@H](c3ccc(-c4ccccc4)cc3)[C@@H]2C1 ?
SIRT5 block: 14.3; FGF22 binding: 0.3

Results for Cc1csc2c(N3CCCCC3)ncnc12 ?
SIRT5 block: 0.3; FGF22 binding: 0.1; Ecoli rRNA inh: -8.5; FN deposit inh: 8.1

What do the screens show for `C[C@@H]1CN([C@@H](C)CO)S(=O)(=O)c2ccc(-c3ccc(F)cc3)cc2O[C@H]1CN(C)C`?
SIRT5 block: -4.5; FGF22 binding: 0.0; Statin myotox sup: -30.5; E-selectin induc: -0.1; Ecoli rRNA inh: 0.2; FN deposit inh: 7.0

Results for COc1ccc(NC(=O)N(C)C[C@H]2OCCCC[C@H](C)Oc3ccc(NC(=O)C4CCCCC4)cc3C(=O)N([C@@H](C)CO)C[C@@H]2C)cc1 ?
SIRT5 block: 3.7; FGF22 binding: 0.1; E-selectin induc: 0.1; Ecoli rRNA inh: -3.6

Results for O=S(=O)(Nc1cccc(Cl)c1)c1cccc(-n2cnnn2)c1 ?
FGF22 binding: 43.8*; Statin myotox sup: -3.2; Ecoli rRNA inh: -31.7; FN deposit inh: -2.0

How did CC(C)c1ccc(NC(=O)COC(=O)COc2ccccc2)cc1 do in these assays?
SIRT5 block: -0.4; FGF22 binding: 43.1*; FN deposit inh: -2.0

Results for N[C@@H](Cc1ccc(O)c(O)c1)C(=O)O ?
SIRT5 block: 15.1*; FGF22 binding: -0.7; Statin myotox sup: 1.0; E-selectin induc: 0.1; FN deposit inh: -5.1

What do the screens show for `CCNC(=S)N/N=C/c1cc(C)n(-c2ccc(Cl)cc2)c1C`?
SIRT5 block: 15.5*; FGF22 binding: -0.1; E-selectin induc: 8.9; Ecoli rRNA inh: 4.6; FN deposit inh: -34.1

Results for Clc1ccc(CCNc2ncnc3nc[nH]c23)cc1 ?
SIRT5 block: -0.2; FGF22 binding: -0.1; Statin myotox sup: 40.2; E-selectin induc: 0.3; Ecoli rRNA inh: -1.6; FN deposit inh: 1.5

Results for C[C@@H]1CN([C@@H](C)CO)C(=O)c2cc(NS(=O)(=O)c3cccs3)ccc2O[C@H]1CN(C)C(=O)NC1CCCCC1 ?
E-selectin induc: 0.7; Ecoli rRNA inh: -2.9; FN deposit inh: -2.0
